ChEMBL document CHEMBL1138320, “Discovery of potent & selective inhibitors of activated thrombin-activatable fibrinolysis inhibitor for the treatment of thrombosis” (J Med Chem, 2007)

Tests used:
[1] = molecular target: T1, Carboxypeptidase B2 (Homo sapiens, UniProt Q96IY4); assay: Inhibition of human TAFIa
T1 sequence (Q96IY4 whole entry): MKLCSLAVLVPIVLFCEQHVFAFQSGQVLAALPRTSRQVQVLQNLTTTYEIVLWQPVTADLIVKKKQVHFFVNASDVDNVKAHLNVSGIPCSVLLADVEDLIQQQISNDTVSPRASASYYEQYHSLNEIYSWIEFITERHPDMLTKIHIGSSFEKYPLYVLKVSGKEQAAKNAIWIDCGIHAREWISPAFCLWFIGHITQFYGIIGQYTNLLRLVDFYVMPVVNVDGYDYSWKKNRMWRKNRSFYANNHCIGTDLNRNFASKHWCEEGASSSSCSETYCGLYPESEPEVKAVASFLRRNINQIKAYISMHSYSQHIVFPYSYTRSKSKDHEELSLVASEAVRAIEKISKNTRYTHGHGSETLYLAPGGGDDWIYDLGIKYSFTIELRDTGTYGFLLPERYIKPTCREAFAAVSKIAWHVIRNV

[2] = molecular target: T2, Carboxypeptidase N catalytic chain (Homo sapiens, UniProt P15169); assay: Inhibition of human plasma carboxypeptidase N; assay type: cell-free
T2 sequence (P15169 whole entry): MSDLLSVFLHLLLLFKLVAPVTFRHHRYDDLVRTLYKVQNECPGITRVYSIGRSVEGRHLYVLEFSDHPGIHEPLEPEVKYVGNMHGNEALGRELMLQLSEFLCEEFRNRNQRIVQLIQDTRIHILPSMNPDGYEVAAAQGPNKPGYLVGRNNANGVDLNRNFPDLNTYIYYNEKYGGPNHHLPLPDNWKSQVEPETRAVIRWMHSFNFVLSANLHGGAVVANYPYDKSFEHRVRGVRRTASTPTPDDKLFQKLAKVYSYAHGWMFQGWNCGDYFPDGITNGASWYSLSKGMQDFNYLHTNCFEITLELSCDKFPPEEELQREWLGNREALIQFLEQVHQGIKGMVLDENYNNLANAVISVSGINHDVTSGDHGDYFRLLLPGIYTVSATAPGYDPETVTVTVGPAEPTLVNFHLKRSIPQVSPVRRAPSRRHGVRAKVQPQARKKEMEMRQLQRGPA

[3] = molecular target: T3, Carboxypeptidase B (Sus scrofa, UniProt P09955); assay: Inhibition of porcine pancreatic carboxypeptidase B
T3 sequence (P09955 whole entry): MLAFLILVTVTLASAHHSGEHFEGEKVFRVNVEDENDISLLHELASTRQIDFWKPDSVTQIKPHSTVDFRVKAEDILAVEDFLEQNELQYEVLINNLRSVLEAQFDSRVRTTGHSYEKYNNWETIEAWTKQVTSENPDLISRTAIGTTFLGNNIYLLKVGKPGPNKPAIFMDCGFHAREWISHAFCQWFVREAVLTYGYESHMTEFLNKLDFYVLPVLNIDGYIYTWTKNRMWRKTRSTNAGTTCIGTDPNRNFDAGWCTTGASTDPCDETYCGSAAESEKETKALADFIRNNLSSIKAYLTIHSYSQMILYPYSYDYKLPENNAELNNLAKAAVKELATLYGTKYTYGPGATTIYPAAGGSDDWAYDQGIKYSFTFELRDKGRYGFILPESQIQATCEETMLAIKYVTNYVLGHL

[4] = Selectivity for bovine pancreatic carboxypeptidase A over porcine pancreatic carboxypeptidase B
[5] = tested on: Oryctolagus cuniculus; assay: Inhibition of thrombus weight in iv dosed anesthetized rabbit at 80 nM relative to control; assay type: functional
Summary of the method: (§1)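 Anesthetized rabbits given compound by iv infusion to reach projected free plasma levels of about 8, 80 or 800 nM. Thrombus weight (thrombus formation) was compared with vehicle-treated animals. t-PA at 10 µg/kg/min served as comparator. Group sizes were n = 3–6, with vehicle n = 5–13.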

[6] = Hydrophilicity, log D of the compound; assay type: physicochemical; conditions: octanol/water
[7] = Bioavailability in rat; assay type: ADME, organism-based; conditions: in vivo
[8] = tested on: Oryctolagus cuniculus; assay: Antithrombotic efficacy in anesthetized rabbit assessed as inhibition of thrombus formation at 800 nM relative to control; assay type: functional; summary of the method: as §1
[9] = Bioavailability in dog at 1 mg/kg, po; assay type: ADME, organism-based, Canis lupus familiaris; conditions: in vivo
Summary of the method: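 Oral dosing at 1 mg/kg in dog for pharmacokinetic studies. Oral bioavailability was derived relative to iv dosing.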

[10] = Renal elimination in dog at 0.6 mg/kg, iv by urinary excretion studies; assay type: ADME, organism-based, Canis lupus familiaris; set-up: dose 0.6 mg/kg, route intravenous; conditions: urine, read-out: Activity
Summary of the method: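 Urinary excretion study in a dog after an iv dose. Unchanged drug recovered in the urine was quantified as a percentage of the dose.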

[11] = Terminal elimination in dog at 0.6 mg/kg, iv; assay type: ADME, organism-based, Canis lupus familiaris; set-up: dose 0.6 mg/kg, route intravenous; conditions: in vivo
Summary of the method: (§2)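 Single iv bolus of 0.6 mg/kg given to a dog. Total plasma clearance, volume of distribution and terminal elimination half-life were derived from the plasma pharmacokinetics.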

[12] = Volume of distribution in dog at 0.6 mg/kg, iv; assay type: ADME, organism-based, Canis lupus familiaris; set-up: dose 0.6 mg/kg, route intravenous; conditions: in vivo, read-out: Vdss; summary of the method: as §2
[13] = Tmax in human; assay type: ADME, organism-based; conditions: in vivo
Summary of the method: (§3)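 Human pharmacokinetics after iv and oral dosing. Oral bioavailability and Tmax were determined, including with and without co-administration with food.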

[14] = Plasma clearance in dog at 0.6 mg/kg, iv; assay type: ADME, organism-based, Canis lupus familiaris; set-up: dose 0.6 mg/kg, route intravenous; summary of the method: as §2
[15] = Oral bioavailability in human; assay type: ADME, organism-based; conditions: in vivo; summary of the method: as §3

Row | Ki [1] [µM] | SMILES | further results
1 | 0.084 | CCCn1cnc(C[C@H](NCCN)C(=O)O)c1 | –
2 | 0.14 | NCCN[C@@H](Cc1cn(CCc2ccccc2)cn1)C(=O)O | –
3 | 0.235 | Cn1cnc(C[C@H](NCCN)C(=O)O)c1 | –
4 | 0.3 | NCCCC(CS)C(=O)O (racemic) | –
5 | 0.25 | CCn1cnc(C[C@H](NCCN)C(=O)O)c1 | –
6 | > 0.7 | CCCn1cnc(C[C@@H](CCCN)C(=O)O)c1 | –
7 | 0.004 | NC(N)=NCCCC(CS)C(=O)O (racemic) | Ki [2]: 0.002 µM; Ki [3]: 0.00042 µM
8 | 0.124 | NCCN[C@@H](Cc1cn(CC2CCC2)cn1)C(=O)O | –
9 | – | O=C(O)C(CS)Cc1ccccc1 (racemic) | Selectivity ratio [4]: > 10000
10 | – | NCCN[C@@H](Cc1c[nH]cn1)C(=O)O | Ki [2]: > 10 µM
11 | 0.07 | CCCCn1cnc(C[C@H](NCCN)C(=O)O)c1 | –
12 | 0.43 | CC(C)n1cnc(C[C@H](NCCN)C(=O)O)c1 | –
13 | 0.046 | CCCn1cnc(CC(CCCN)C(=O)O)c1 (racemic) | –
14 | 0.111 | NCCN[C@@H](Cc1cn(CCCO)cn1)C(=O)O | –
15 | 0.16 | CCCCCn1cnc(C[C@H](NCCN)C(=O)O)c1 | –
16 | 0.14 | NCCCC(Cc1c[nH]cn1)C(=O)O (racemic) | –
17 | 0.269 | NCCN[C@@H](Cc1cn(Cc2ccccc2)cn1)C(=O)O | –
18 | 0.1 | CC(C)Cn1cnc(C[C@H](NCCN)C(=O)O)c1 | –
19 | 17 | NCCN[C@H](Cc1c[nH]cn1)C(=O)O | –
20 | 0.01 | CCCn1cnc(C[C@H](CCCN)C(=O)O)c1 [UK-396,082] | Inhibition [5]: 37%; logD [6]: -2.8; bioavailability [7]: 20%; Inhibition [8]: 36%; bioavailability [9]: 42%; dose excreted [10]: 96%; half-life [11]: 1.4 h; Vd [12]: 0.35 L/kg; Tmax [13]: 4 h; clearance [14]: 3.1 mL/min/kg; bioavailability [15]: 23%
